Experimental data taken from ChEMBL document CHEMBL4257500, “Design, synthesis and antimycobacterial activity of hybrid molecules combining pyrazinamide with a 4-phenylthiazol-2-amine scaffold” (Medchemcomm, 2018).
In brackets after ≈: the same amount, converted by molar mass.

Experiments:
[1] = test system: Mycolicibacterium smegmatis; experiment: Antimycobacterial activity against Mycobacterium smegmatis ATCC 607 incubated in dark for 48 hrs by resazurin assay; assay type: functional; conditions: ATCC 607, 48 h
How it was run: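 Broth microdilution in Middlebrook 7H9 with glycerol and OADC, pH 6.6. Inoculum 0.5–1.0 McFarland, diluted 1:20 in broth. Compounds in DMSO by binary dilution, final 3.91–500 µg/mL; DMSO ≤2.5% v/v. Sealed plates kept dark, 37 °C, no agitation. After 48 h, 0.01% resazurin added; read after a further 2.5 h. Run in duplicate.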

[2] = test system: Mycobacterium tuberculosis; experiment: Antimycobacterial activity against Mycobacterium tuberculosis H37Rv ATCC 27294 incubated in dark for 5 days by Alamar Blue assay; assay type: functional; conditions: H37Rv ATCC 27294, 120 h
How it was run: (§1)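 Middlebrook 7H9 broth with 0.4% glycerol and 10% OADC, pH 6.6. Compounds in DMSO, final 100–1.56 µg/mL by twofold steps. Inoculum 0.5–1.0 McFarland in saline, diluted 10⁻¹. Static incubation at 37 °C, dark, humid, 5 days. Alamar Blue (resazurin/Tween 80) added, read after 24 h. MIC = lowest concentration preventing the blue-to-pink change by eye; turbidity also inspected. Isoniazid control.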

Mycobacterium kansasii = experiment: Antimycobacterial activity against Mycobacterium kansasii Hauduroy ATCC 12478 incubated in dark for 5 days by Alamar Blue assay; assay type: functional, Mycobacterium kansasii ATCC 12478; conditions: 120 h
Mycobacterium avium = experiment: Antimycobacterial activity against Mycobacterium avium subsp. avium Chester ATCC 15769 incubated in dark for 5 days by Alamar Blue assay; assay type: functional; conditions: Chester ATCC 15769, 120 h; how it was run: as §1
[3] = Solubility of compound in DMSO at 15 mg at room temperature; assay type: physicochemical
[4] = test system: Mycobacterium tuberculosis; experiment: Antimycobacterial activity against Mycobacterium tuberculosis H37Rv assessed as growth inhibition at 6.25 ug/ml by BACTEC 460 radiometric assay relative to control; assay type: functional; conditions: read-out: GI
[5] = Solubility of compound in DMSO at 15 mg at 55 to 80 degC; assay type: physicochemical
HepG2 [6] = experiment: Cytotoxicity against human HepG2 cells assessed as decrease in cell viability after 24 hrs by CellTox green assay; assay type: cell-based; conditions: HepG2, 24 h
How it was run: (§2)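 HepG2 seeded at 1×10^4 cells/well, dosed the next day with compounds in DMSO at 0.1–500 µM; DMSO ≤1%. Triplicates at 37 °C, 5% CO2. CellTox Green reagent added after 24 h exposure, 15 min at room temperature, fluorescence Ex 485/Em 520 nm. Reading repeated 24 h later for the 48 h value. IC50 by nonlinear regression against untreated control.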

HepG2 [7] = experiment: Cytotoxicity against human HepG2 cells assessed as decrease in cell viability after 24 hrs by MTS assay; assay type: cell-based; conditions: HepG2, 24 h
How it was run: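 HepG2 (passage 32–34) seeded at 1×10^4 cells/well and treated 24 h later. Compounds in DMSO, 0.1–1000 µM depending on solubility; DMSO ≤1%. Triplicates at 37 °C, 5% CO2 for 24 h. MTS reagent (CellTiter 96 AQueous One) for 2 h, absorbance at 490 nm. IC50 by nonlinear regression of absorbance relative to untreated cells.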

[8] = Selectivity index, ratio of IC50 for human HepG2 cells to MIC for Mycobacterium tuberculosis H37Rv ATCC 27294; assay type: toxicity; conditions: read-out: Selectivity Index
How it was run: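 SI = HepG2 IC50 / Mtb H37Rv MIC, with MIC converted to µM (µg/mL ÷ MW). HepG2 cells (passage 32–34) seeded at 1×10^4 per well. Treated after 24 h with 0.1–1000 µM depending on solubility, DMSO ≤1%, triplicates, 37 °C, 5% CO2, 24 h. Viability read by MTS-type reagent at 490 nm after 2 h. IC50 from nonlinear regression.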

HepG2 [9] = experiment: Cytotoxicity against human HepG2 cells assessed as decrease in cell viability after 48 hrs by CellTox green assay; assay type: cell-based; conditions: HepG2, 48 h; how it was run: as §2

SMILES | MIC [1] [µg/mL] | MIC [2] | MIC (Mycobacterium kansasii) [µg/mL] | MIC (Mycobacterium avium) [µg/mL] | solubility [3] | inhibition of growth at 6.25 µg/mL [4] [%] | solubility [5] | IC50 (HepG2 [6]) [µM] | IC50 (HepG2 [7]) [µM] | selectivity ratio [8] | IC50 (HepG2 [9]) [µM]
O=C(Nc1nc(-c2ccc(F)cc2)cs1)c1cnccn1 | > 250 | > 12.5 µg/mL | > 12.5 | > 12.5 | Insoluble | – | – | – | – | – | –
Cc1cnc(NC(=O)c2cnc(C(C)(C)C)c(Cl)n2)s1 | – | – | – | – | – | 15 to 65 | – | – | – | – | –
O=C(Nc1nc(-c2ccccn2)cs1)c1cnc(Cl)cn1 | > 125 | > 50 µg/mL | > 50 | > 50 | – | – | Soluble | – | – | – | –
O=C(Nc1nc(-c2ccc(Cl)cc2)cs1)c1cncc(Cl)n1 | 62.5 (≈ 178 µM) | > 12.5 µg/mL | > 12.5 | > 12.5 | Soluble | – | – | – | – | – | –
Cc1csc(NC(=O)c2cnc(C(C)(C)C)c(Cl)n2)n1 | – | – | – | – | – | 15 to 65 | – | – | – | – | –
O=C(Nc1nc(-c2ccccc2)cs1)c1cnc(Cl)cn1 | > 500 | > 100 µg/mL | > 100 | > 100 | – | – | Soluble | – | – | – | –
O=C(Nc1nc(-c2ccc(F)cc2)cs1)c1cncc(Cl)n1 | > 250 | 2.3 µM | 0.78 (≈ 2.33 µM) | 0.78 (≈ 2.33 µM) | Soluble | – | – | > 50 | > 50 | > 21.5 | > 50
Cc1cnc(NC(=O)c2cncc(Cl)n2)s1 | – | – | – | – | – | 15 to 65 | – | – | – | – | –
COc1ccc(-c2csc(NC(=O)c3cncc(Cl)n3)n2)cc1OC | > 125 | 4.1 µM | > 12.5 | > 12.5 | Insoluble | – | – | – | > 25 | > 6 | –
COc1ccc(-c2csc(NC(=O)c3cnccn3)n2)cc1OC | > 125 | > 50 µg/mL | > 50 | > 50 | Soluble | – | – | – | – | – | –
O=C(Nc1nccs1)c1cncc(Cl)n1 | – | – | – | – | – | 15 to 65 | – | – | – | – | –
COc1ccc(-c2csc(NC(=O)c3cnc(Cl)cn3)n2)cc1 | > 500 | 4.5 µM | > 50 | > 50 | – | – | Soluble | – | > 75 | > 16.7 | –
COc1ccc(-c2csc(NC(=O)c3cnc(Cl)cn3)n2)cc1OC | > 250 | > 12.5 µg/mL | > 12.5 | > 12.5 | Insoluble | – | – | – | – | – | –
O=C(Nc1nc(-c2ccc(Cl)cc2)cs1)c1cnccn1 | 62.5 (≈ 197 µM) | > 12.5 µg/mL | > 12.5 | > 12.5 | Insoluble | – | – | – | – | – | –
O=C(Nc1nc(-c2ccc(F)cc2)cs1)c1cnc(Cl)cn1 | > 500 | 9.4 µM | 12.5 (≈ 37.3 µM) | > 50 | Soluble | – | – | 22.4 | 24.8 | 2.7 | 18.1
O=C(Nc1nc(-c2ccccc2)cs1)c1cncc(Cl)n1 | > 500 | > 50 µg/mL | > 50 | – | – | – | Soluble | – | – | – | –
COc1ccc(-c2csc(NC(=O)c3cncc(Cl)n3)n2)cc1 | 62.5 (≈ 180 µM) | 4.5 µM | 12.5 (≈ 36 µM) | > 12.5 | Insoluble | – | – | – | > 25 | > 5.6 | –
O=C(Nc1nc(-c2ccccc2)cs1)c1cnccn1 | > 250 | > 50 µg/mL | > 50 | – | Soluble | – | – | – | – | – | –
Cc1csc(NC(=O)c2cncc(Cl)n2)n1 | – | – | – | – | – | 15 to 65 | – | – | – | – | –
O=C(Nc1nc(-c2ccccn2)cs1)c1cnccn1 | > 125 | 22.1 µM | > 50 | > 50 | – | – | Soluble | – | > 25 | > 1.1 | –
CC(C)(C)c1ncc(C(=O)Nc2nccs2)nc1Cl | – | – | – | – | – | 15 to 65 | – | – | – | – | –
O=C(Nc1nc(-c2ccccn2)cs1)c1cncc(Cl)n1 | > 125 | > 50 µg/mL | > 50 | > 50 | – | – | Soluble | – | – | – | –
COc1ccc(-c2csc(NC(=O)c3cnccn3)n2)cc1 | > 250 | > 100 µg/mL | > 100 | > 100 | Soluble | – | – | – | – | – | –
O=C(Nc1nc(-c2ccc(Cl)cc2)cs1)c1cnc(Cl)cn1 | > 500 | > 50 µg/mL | > 50 | > 50 | Soluble | – | – | – | – | – | –
O=C(O)c1cn(C2CC2)c2cc(N3CCNCC3)c(F)cc2c1=O [CIPROFLOXACIN] | 0.098 to 0.195 (≈ 0.296 to 0.589 µM) | 0.098 to 0.195 µg/mL | 0.098 to 0.195 (≈ 0.296 to 0.589 µM) | 0.098 to 0.195 (≈ 0.296 to 0.589 µM) | – | – | – | – | – | – | –
NNC(=O)c1ccncc1 [ISONIAZID] | 7.8 to 15.6 (≈ 56.9 to 114 µM) | 0.1 to 0.2 µg/mL | 12.5 to 25 (≈ 91.1 to 182 µM) | 6.25 to 12.5 (≈ 45.6 to 91.1 µM) | Soluble | – | – | – | – | – | –
CO[C@H]1/C=C/O[C@@]2(C)Oc3c(C)c(O)c4c(O)c(c(/C=N/N5CCN(C)CC5)c(O)c4c3C2=O)NC(=O)/C(C)=C\C=C\[C@H](C)[C@H](O)[C@@H](C)[C@@H](O)[C@@H](C)[C@H](OC(C)=O)[C@@H]1C [RIFAMPIN] | 0.78 to 1.56 (≈ 0.948 to 1.9 µM) | 0.78 to 1.56 µg/mL | 0.78 to 1.56 (≈ 0.948 to 1.9 µM) | 0.78 to 1.56 (≈ 0.948 to 1.9 µM) | – | – | – | – | – | – | –
